# From ChEMBL document CHEMBL4342467, “Discovery of a Novel Dual-Target Inhibitor of ERK1 and ERK5 That Induces Regulated Cell Death to Overcome Compensatory Mechanism in Specific Tumor Types” (J Med Chem, 2020)
# Active and inactive are the calls of the source. No cut-off for these calls is given here.
# Key:
# [1] = molecular target: T1, Mitogen-activated protein kinase; ERK1/ERK2 (Homo sapiens) (UniProt P27361+P28482); experiment: Inhibition of ERK1/2 phosphorylation in human MKN74 cells harboring ERK1/2 siRNA at 0.5 uM by immunofluorescence assay; type: cell-based
# T1 sequence (P27361 whole entry, looked up): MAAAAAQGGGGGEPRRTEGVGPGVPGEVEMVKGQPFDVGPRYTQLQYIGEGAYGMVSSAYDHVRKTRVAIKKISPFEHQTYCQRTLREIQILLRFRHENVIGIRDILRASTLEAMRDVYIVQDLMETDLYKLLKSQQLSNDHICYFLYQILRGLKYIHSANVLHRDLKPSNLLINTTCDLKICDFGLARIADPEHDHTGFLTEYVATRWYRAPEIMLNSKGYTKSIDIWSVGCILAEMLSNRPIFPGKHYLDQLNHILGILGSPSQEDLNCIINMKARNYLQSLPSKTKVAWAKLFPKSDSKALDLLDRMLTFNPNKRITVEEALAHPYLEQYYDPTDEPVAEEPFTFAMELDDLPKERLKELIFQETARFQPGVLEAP
# T1 sequence (P28482 whole entry, looked up): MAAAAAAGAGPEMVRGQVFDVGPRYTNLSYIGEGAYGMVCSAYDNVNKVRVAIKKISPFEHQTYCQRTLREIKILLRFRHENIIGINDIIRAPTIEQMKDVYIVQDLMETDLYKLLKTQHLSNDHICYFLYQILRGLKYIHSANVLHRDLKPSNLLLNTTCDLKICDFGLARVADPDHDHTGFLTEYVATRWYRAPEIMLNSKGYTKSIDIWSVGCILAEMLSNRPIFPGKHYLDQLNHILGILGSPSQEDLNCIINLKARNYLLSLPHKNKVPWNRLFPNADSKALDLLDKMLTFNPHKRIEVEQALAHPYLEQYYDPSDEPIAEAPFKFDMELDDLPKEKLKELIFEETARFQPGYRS
# How it was run: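 MKN-74 cells transfected with ERK1/2-specific or negative-control siRNA for the indicated times, then given 0.5 μM. p-ERK1/2 and p-ERK5 puncta detected by immunocytochemistry.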
# [2] = Effect on Ras/Raf/MEK/ERK signaling in human MKN74 cells assessed as change in p38 phosphorylation at Thr180/Tyr182 residue at 0.5 uM measured up to 24 hrs by Western blot analysis; type: cell-based
# How it was run: (§1)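 MKN-74 cells exposed to 0.5 μM for 0, 6, 12 and 24 h. Ras, Raf, p-MEK1/2, MEK1/2, p-JNK, JNK, p-p38 and p38 immunoblotted, with GAPDH as loading control.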
# [3] = Effect on Ras/Raf/MEK/ERK signaling in human MKN74 cells assessed as change in JNK phosphorylation at Thr183/Tyr185 residue at 0.5 uM measured up to 24 hrs by Western blot analysis; type: cell-based; how it was run: as §1
# [4] = molecular target: T1, Mitogen-activated protein kinase; ERK1/ERK2 (Homo sapiens); experiment: Inhibition of ERK1/2 in human MKN74 cells assessed as reduction in RSK phosphorylation at T359/S363 residue at 0.5 uM measured up to 24 hrs by Western blot analysis; type: cell-based
# [5] = AUC (0 to infinity) in Sprague-Dawley rat at 10 mg/kg, po by LC-MS analysis; type: ADME, organism-based; set-up: dose 10 mg/kg, route oral, time infinity; conditions: in vivo
# How it was run: (§2)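 Rats, two groups of 3; single i.v. dose 1 mg/kg or oral dose 10 mg/kg. Plasma concentration-time profiles used to derive T1/2, Tmax, Cmax, AUC0-t, AUC0-∞ and oral bioavailability. Data from triplicate testing, ± standard deviation.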
# HL-60 [6] = experiment: Antiproliferative activity against human HL60 cells assessed as reduction in cell viability measured after 24 hrs; type: functional, cell-based; conditions: HL-60, 24 h
# MKN-74 [7] = experiment: Induction of autophagy in human MKN74 cells assessed as increase in LC3-2 expression at 0.5 uM measured after 24 hrs in presence of autophagy inhibitor 3-methyladenine by Western blot analysis; type: functional, cell-based
# How it was run: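 MKN-74 cells given 0.5 μM for 24 h with or without 3-MA; LC3 and p62 immunoblotted.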
# [8] = molecular target: Mitogen-activated protein kinase 7 (Homo sapiens) (UniProt Q13164); experiment: Inhibition of ERK5 in human MKN74 cells assessed as reduction in ERK5 phosphorylation at T218/Y220 residue at 0.5 uM measured up to 24 hrs by Western blot analysis; type: cell-based
# Mitogen-activated protein kinase 7 (Homo sapiens), sequence (Q13164 2-816 limits assumed): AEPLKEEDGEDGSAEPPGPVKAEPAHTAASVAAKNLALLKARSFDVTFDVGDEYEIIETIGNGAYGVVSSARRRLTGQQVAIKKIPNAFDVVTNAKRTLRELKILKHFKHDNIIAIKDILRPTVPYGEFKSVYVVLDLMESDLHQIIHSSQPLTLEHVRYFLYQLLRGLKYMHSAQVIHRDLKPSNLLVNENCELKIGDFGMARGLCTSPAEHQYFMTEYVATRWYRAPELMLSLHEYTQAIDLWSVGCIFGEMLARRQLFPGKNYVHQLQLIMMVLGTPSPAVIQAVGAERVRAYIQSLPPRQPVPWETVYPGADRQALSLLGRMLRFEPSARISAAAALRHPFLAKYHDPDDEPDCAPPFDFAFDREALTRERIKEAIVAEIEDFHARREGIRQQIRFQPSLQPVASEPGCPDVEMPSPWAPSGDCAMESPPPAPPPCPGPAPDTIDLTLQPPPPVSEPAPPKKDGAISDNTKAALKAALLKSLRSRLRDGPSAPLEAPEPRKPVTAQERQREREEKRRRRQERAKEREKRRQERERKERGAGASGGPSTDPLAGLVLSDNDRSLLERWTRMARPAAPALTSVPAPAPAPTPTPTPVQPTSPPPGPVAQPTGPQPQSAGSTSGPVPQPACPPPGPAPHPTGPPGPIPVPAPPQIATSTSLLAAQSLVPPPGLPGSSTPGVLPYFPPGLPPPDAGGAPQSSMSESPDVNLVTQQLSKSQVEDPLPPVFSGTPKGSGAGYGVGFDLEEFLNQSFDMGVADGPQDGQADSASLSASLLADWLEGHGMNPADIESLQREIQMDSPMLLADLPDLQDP
# [9] = Oral bioavailability in Sprague-Dawley rat at 10 mg/kg by LC-MS analysis; type: ADME, organism-based; conditions: in vivo
# How it was run: (§3)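 Two groups of rats (3 per group) received a single dose, either 1 mg/kg i.v. or 10 mg/kg p.o. Plasma concentrations were followed to derive Tmax, Cmax, T1/2, AUC and F. Data are from triple testing (± standard deviation).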
# Mus musculus [10] = experiment: In vivo inhibition of ERK5 in BALB/c mouse xenografted with human MKN74 cells assessed as reduction in ERK5 phosphorylation at 50 mg/kg, po administered once daily for 16 days measured post-last dose by Western blot analysis; type: functional, organism-based
# How it was run: (§4)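 Two individual tumors excised from xenograft mice were lysed. ERK1/2, p-ERK1/2, ERK5 and p-ERK5 detected by western blot.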
# Mus musculus [11] = experiment: In vivo inhibition of ERK1/2 in BALB/c mouse xenografted with human MKN74 cells assessed as reduction in ERK1/2 phosphorylation at 50 mg/kg, po administered once daily for 16 days measured post-last dose by Western blot analysis; type: functional, organism-based; how it was run: as §4
# [12] = molecular target: Mitogen-activated protein kinase 7 (Homo sapiens) (UniProt Q13164); experiment: Inhibition of wild-type human partial length ERK5 (M1 to A409 residues) expressed in bacterial expression system at 1 uM by Kinomescan method relative to control
# How it was run: (§5)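 KINOMEscan binding assays over a 100-kinase panel, with test compound at 1 μM. Results are given as % inhibition.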
# [13] = molecular target: Mitogen-activated protein kinase 3 (Homo sapiens) (UniProt P27361); experiment: Inhibition of ERK1 (unknown origin) at 1 uM by Z'-Lyte assay relative to control
# Mitogen-activated protein kinase 3 (Homo sapiens), sequence (P27361 whole entry): as the sequence (P27361 whole entry, looked up) above
# [14] = Half life in Sprague-Dawley rat at 1 mg/kg, iv by LC-MS analysis; type: ADME, organism-based; conditions: in vivo; how it was run: as §2
# [15] = molecular target: Mitogen-activated protein kinase 1 (Homo sapiens) (UniProt P28482); experiment: Inhibition of wild-type human full length ERK2 (M1 to S360 residues) expressed in bacterial expression system at 1 uM by Kinomescan method relative to control; how it was run: as §5
# Mitogen-activated protein kinase 1 (Homo sapiens), sequence (P28482 whole entry, the tested form may be a part): as the sequence (P28482 whole entry, looked up) above
# [16] = Tmax in Sprague-Dawley rat at 10 mg/kg, po by LC-MS analysis; type: ADME, organism-based; conditions: in vivo; how it was run: as §3
# [17] = Effect on Ras/Raf/MEK/ERK signaling in human MKN74 cells assessed as change in p38 expression at 0.5 uM measured up to 24 hrs by Western blot analysis; type: cell-based; how it was run: as §1
# [18] = Half life in Sprague-Dawley rat at 10 mg/kg, po by LC-MS analysis; type: ADME, organism-based; conditions: in vivo; how it was run: as §2
# [19] = molecular target: Mitogen-activated protein kinase 7 (Homo sapiens) (UniProt Q13164); experiment: Inhibition of ERK5 in human MKN74 cells harboring siRNA assessed as reduction in ERK5 phosphorylation at 0.5 uM by immunofluorescence assay; type: cell-based
# How it was run: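 ERK1/2-specific or negative-control siRNA was transfected into MKN-74 cells for the indicated times, followed by compound at 0.5 μM. p-ERK1/2 and p-ERK5 puncta were detected by immunocytochemistry.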
# [20] = Effect on Ras/Raf/MEK/ERK signaling in human MKN74 cells assessed as change in Raf expression at 0.5 uM measured up to 24 hrs by Western blot analysis; type: cell-based; how it was run: as §1
# MKN-74 [21] = experiment: Induction of autophagy in human MKN74 cells harboring ATG5 siRNA assessed as increase in p62 degradation at 0.5 uM by Western blot analysis; type: functional, cell-based
# How it was run: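 MKN-74 cells transfected with ATG5 or negative-control siRNA for the indicated times, then 0.5 μM. ATG5, LC3 and p62 immunoblotted, with GAPDH loading control.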
# [22] = molecular target: Mitogen-activated protein kinase 7 (Homo sapiens) (UniProt Q13164); experiment: Inhibition of ERK5 (unknown origin) at 1 uM by Z'-Lyte assay relative to control
# HeLa = experiment: Antitumor activity against human HeLa cells xenografted in BALB/c mouse assessed as reduction in tumor volume at 50 mg/kg, po administered once daily for 16 days measured every 3 days during compound dosing; type: functional, organism-based
# How it was run: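 Female nude mice bearing subcutaneous HL-60, MKN-74 or HeLa xenografts, 8 per group. Dosing was vehicle control or 50 mg/kg p.o. once daily for 16 days. Tumor volume followed over time, mean ± SEM.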
# [23] = AUC (0 to t) in Sprague-Dawley rat at 1 mg/kg, iv by LC-MS analysis; type: ADME, organism-based; conditions: in vivo; how it was run: as §2
# HL-60 [24] = experiment: Induction of autophagy in human HL60 cells; type: functional, cell-based
# [25] = AUC (0 to infinity) in Sprague-Dawley rat at 1 mg/kg, iv by LC-MS analysis; type: ADME, organism-based; set-up: dose 1 mg/kg, route intravenous, time infinity; conditions: in vivo; how it was run: as §2
# [26] = Effect on Ras/Raf/MEK/ERK signaling in human MKN74 cells assessed as change in Ras expression at 0.5 uM measured up to 24 hrs by Western blot analysis; type: cell-based; how it was run: as §1
# [27] = Cmax in Sprague-Dawley rat at 10 mg/kg, po by LC-MS analysis; type: ADME, organism-based; set-up: dose 10 mg/kg, route oral; conditions: in vivo; how it was run: as §2
smiles,measurement,setting,value
NC(=O)c1c(NC(=O)c2ccccc2Cl)sc2c1CCN(C(=S)Nc1ccccc1Cl)C2,inhibition,[1],Active
same,Activity,[2],inactive
same,Activity,[3],inactive
same,inhibition,[4],inactive
same,AUC(0-inf),[5],5180 ng·h/mL
same,IC50,HL-60 [6],1260 nM
same,Activity,MKN-74 [7],inactive
same,inhibition,[8],Active
same,bioavailability,[9],27.6%
same,inhibition,Mus musculus [10],Active
same,inhibition,Mus musculus [11],Active
same,inhibition,[12],87%
same,inhibition,[13],93.5%
same,half-life,[14],57 min
same,inhibition,[15],91%
same,Tmax,[16],45 min
same,Activity,[17],inactive
same,half-life,[18],74.4 min
same,inhibition,[19],Active
same,Activity,[20],inactive
same,Activity,MKN-74 [21],inactive
same,inhibition,[22],89.3%
same,Activity,HeLa,inactive
same,AUC(0-t),[23],1840 ng·h/mL
same,Activity,HL-60 [24],inactive
same,AUC(0-inf),[25],1840 ng·h/mL
same,Activity,[26],inactive
same,Cmax,[27],1560 ng/mL
